Experimental data: ChEMBL document CHEMBL4354865 (J Med Chem, 2020)
Active and inactive are the calls of the source. The rule behind the calls is not given here.

What was measured:
[1] = Volume of distribution in BALB/c mouse at 10 mg/kg, iv by LC-MS analysis; assay type: ADME, organism-based; details: in vivo
Method in brief: (§1)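 Mice received a single i.v. dose of 10 mg/kg. Serial blood samples were taken and PK parameters derived, including half-life, clearance, volume of distribution and Cmax.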

[2] = target: Tryptophan 2,3-dioxygenase (Mus musculus, UniProt P48776); assay: Inhibition of mouse TDO transfected in P815 cells assessed as reduction in L-Kyn level measured after 16 hrs by HPLC analysis; assay type: cell-based
Sequence of Tryptophan 2,3-dioxygenase (P48776 whole entry): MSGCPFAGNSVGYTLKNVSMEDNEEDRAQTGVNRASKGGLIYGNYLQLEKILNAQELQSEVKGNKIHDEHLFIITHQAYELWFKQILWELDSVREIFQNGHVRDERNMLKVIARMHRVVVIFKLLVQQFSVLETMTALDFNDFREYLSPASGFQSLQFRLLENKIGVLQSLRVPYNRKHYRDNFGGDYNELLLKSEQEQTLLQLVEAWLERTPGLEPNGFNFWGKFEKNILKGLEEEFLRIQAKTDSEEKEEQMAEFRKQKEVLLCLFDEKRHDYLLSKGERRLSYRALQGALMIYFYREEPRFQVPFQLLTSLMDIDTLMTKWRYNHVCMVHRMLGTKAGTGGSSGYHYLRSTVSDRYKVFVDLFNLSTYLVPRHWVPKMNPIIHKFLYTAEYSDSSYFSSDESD
Method in brief: (§2)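 P815 mastocytoma cells stably expressing mouse IDO1 (P1.IDO1) or TDO (P1.TDO) were treated with serial dilutions for 16 h. L-Kyn secreted into the culture supernatant was quantified by HPLC, and an IC50 was determined in each line.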

[3] = system: Monocyte; assay: Effect on anti-CD3/anti-CD28-stimulated CD3+T cell proliferation in PDAC patient derived non-suppressive monocytes co-cultured with human PBMC at 30 uM preincubated for 4 days followed by co-culturing of monocytes and measured after 24 hrs by flow cytometric analysis; assay type: cell-based
Method in brief: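 PDAC patient monocytes (suppressive or non-suppressive) were pre-treated with 30 µM compound or DMSO, then co-cultured for 4 days with Cell Trace-labelled activated CD3+ T cells. T-cell proliferation was read from proliferation peaks and normalized to activated T cells cultured without myeloid cells. Data are mean ± SEM; Mann-Whitney test.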

[4] = target: T1, Indoleamine 2,3-dioxygenase 1 (Homo sapiens, UniProt P14902); assay: Inhibition of IDO1 in IFNgamma-stimulated human A375 cells assessed as reduction in L-Kyn level at 1 uM measured after 48 hrs by HPLC analysis relative to control
Method in brief: (§3)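 A375 cells, unstimulated or stimulated with recombinant human IFN-γ, were left untreated or treated with 1 µM compound for 48 h. L-Kyn was measured by HPLC and cell viability was assessed.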
Target sequence in this assay (P14902 whole entry, looked up): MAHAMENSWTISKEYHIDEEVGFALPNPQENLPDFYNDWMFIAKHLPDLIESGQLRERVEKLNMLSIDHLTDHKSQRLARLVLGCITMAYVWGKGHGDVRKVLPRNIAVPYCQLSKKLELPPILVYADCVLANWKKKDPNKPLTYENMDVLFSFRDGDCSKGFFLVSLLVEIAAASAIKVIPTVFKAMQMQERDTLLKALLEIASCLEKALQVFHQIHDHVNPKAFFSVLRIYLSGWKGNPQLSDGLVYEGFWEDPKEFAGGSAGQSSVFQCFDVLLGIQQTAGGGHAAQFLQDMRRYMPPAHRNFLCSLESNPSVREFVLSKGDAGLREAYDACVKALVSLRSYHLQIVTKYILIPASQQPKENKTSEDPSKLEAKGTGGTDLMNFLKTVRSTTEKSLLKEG

[5] = Cmax in BALB/c mouse at 10 mg/kg, iv by LC-MS analysis; assay type: ADME, organism-based; set-up: dose 10 mg/kg, route intravenous; details: in vivo; method in brief: as §1
[6] = Drug metabolism in CD-1 mouse liver microsomes assessed as benzimidazole oxidation at 50 uM measured after 1 hr by LC-HRMS analysis; assay type: ADME, Microsome
[7] = target: T1, Indoleamine 2,3-dioxygenase 1; assay: Inhibition of IDO1 in IFNgamma-stimulated human MCF7 cells assessed as reduction in L-Kyn level measured after 48 hrs by HPLC analysis; assay type: cell-based
Target sequence in this assay (P14902 whole entry): as the sequence (P14902 whole entry, looked up) above

[8] = target: T1, Indoleamine 2,3-dioxygenase 1; assay: Inhibition of IDO1 in IFNgamma-stimulated human A375 cells assessed as reduction in L-Kyn level measured after 48 hrs by HPLC analysis
Target sequence in this assay (P14902 whole entry): as the sequence (P14902 whole entry, looked up) above

[9] = Metabolic stability in CD-1 mouse liver microsomes assessed as parent compound remaining at 50 uM measured after 1 hr in presence of NADPH by UV-LC/MS analysis
[10] = target: Indoleamine 2,3-dioxygenase 1 (Mus musculus, UniProt P28776); assay: Inhibition of mouse IDO1 transfected in P815 cells assessed as reduction in L-Kyn level measured after 16 hrs by HPLC analysis; assay type: cell-based; method in brief: as §2
Sequence of Indoleamine 2,3-dioxygenase 1 (Mus musculus, UniProt P28776) (P28776 whole entry): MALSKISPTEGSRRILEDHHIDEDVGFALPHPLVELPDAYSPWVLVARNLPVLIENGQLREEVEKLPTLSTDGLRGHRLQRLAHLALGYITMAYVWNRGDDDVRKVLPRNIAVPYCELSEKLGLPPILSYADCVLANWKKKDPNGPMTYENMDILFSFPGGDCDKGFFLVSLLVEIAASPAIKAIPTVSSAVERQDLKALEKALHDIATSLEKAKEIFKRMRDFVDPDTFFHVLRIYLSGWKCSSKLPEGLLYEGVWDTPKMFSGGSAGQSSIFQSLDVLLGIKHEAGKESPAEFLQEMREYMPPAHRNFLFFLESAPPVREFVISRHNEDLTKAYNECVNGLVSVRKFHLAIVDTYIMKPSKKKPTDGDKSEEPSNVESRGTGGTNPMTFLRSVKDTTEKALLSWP

[11] = Cytotoxicity against human A375 cells assessed as cell viability at 1 uM measured after 48 hrs by MTT assay relative to control; assay type: cell-based, A-375; details: read-out: Activity; method in brief: as §3
[12] = Drug metabolism in CD-1 mouse liver microsomes assessed as oxidative N-dealkylation at 50 uM measured after 1 hr by LC-HRMS analysis; assay type: ADME, Microsome
[13] = target: T1, Indoleamine 2,3-dioxygenase 1; assay: Selectivity ratio of IC50 for IDO1 in IFNgamma-stimulated human DAN-G cells to IC50 for IDO1 in IFNgamma-stimulated human A375 cells
Target sequence in this assay (P14902 whole entry, looked up): as the sequence (P14902 whole entry, looked up) above

[14] = Metabolic stability in CD-1 mouse liver microsomes assessed as parent compound remaining at 50 uM measured after 1 hr in presence of NADPH generating system by UV-LC/MS analysis; assay type: ADME, Microsome; details: read-out: Stability
Method in brief: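 Mouse liver microsomes activated with NADPH. Residual parent compound was measured after 1 h incubation.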

[15] = system: Mus musculus; assay: In vivo inhibition of IDO1 in BALB/c mouse assessed as reduction in L-kyn level at 10 mg/kg, iv measured up to 8 hrs by LC-HRMS analysis
[16] = target: T1, Indoleamine 2,3-dioxygenase 1; assay: Inhibition of IDO1 in IFNgamma-stimulated human DAN-G cells assessed as reduction in L-Kyn level measured after 48 hrs by HPLC analysis; assay type: cell-based
Target sequence in this assay (P14902 whole entry): as the sequence (P14902 whole entry, looked up) above

[17] = system: Monocyte; assay: Cytotoxicity against human monocytes assessed as reduction in cell viability at 30 uM measured after 24 hrs by Annexin-V APC/7-AAD staining based flow cytometric analysis
Method in brief: (§4)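 Monocytes from healthy donors (n=3) and from PDAC patients (n=3) were treated for 24 h, with DMSO as control. Viability was normalized to untreated cells. Healthy-donor cells received a range of concentrations; PDAC cells received 30 µM.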

[18] = species on record: Mus musculus; assay: Selectivity ratio of IC50 for inhibition of mouse TDO transfected in P815 cells to IC50 for inhibition of mouse IDO1 transfected in P815 cells; assay type: cell-based; method in brief: as §2
[19] = target: T1, Indoleamine 2,3-dioxygenase 1; assay: Inhibition of IDO1 in PDAC patient derived suppressive monocytes co-cultured with human PBMC assessed as reduction in anti-CD3/anti-CD28-stimulated CD3+T cell proliferation at 30 uM preincubated for 4 days followed by co-culturing of monocytes and measured after 24 hrs by flow cytometric analysis
Target sequence in this assay (P14902 whole entry, looked up): as above

[20] = Half life in BALB/c mouse at 10 mg/kg, iv by LC-MS analysis; assay type: ADME, organism-based; details: in vivo; method in brief: as §1
[21] = system: Monocyte; assay: Cytotoxicity against PDAC patient derived monocytes assessed as reduction in cell viability at 30 uM measured after 24 hrs by Annexin-V APC/7-AAD staining based flow cytometric analysis; details: human; method in brief: as §4
[22] = Inhibition of CYP450 in rat liver microsomes assessed as reduction in aminopyrine N-demethylase activity preincubated for 3 mins followed by NADPH addition and measured after 15 mins by iodometric titration method; assay type: ADME; details: rat, microsomes, 0.25 h
Method in brief: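 CYP inhibition read by aminopyrine N-demethylase activity, with IC50 determined from concentration–response curves. Ketoconazole (CYP3A inhibitor) served as reference.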

- Vd [1]: 6.6 L/kg
- IC50 [2]: 13200 nM
- inhibition [4]: 94%
- Cmax [5]: 2680 ng/mL
- Drug metabolism [6]: Metabolite_Detected
- IC50 [7]: 83 nM
- IC50 [8]: 72 nM
- remaining at 1 h, 50 µM [9]: 65%
- IC50 [10]: 9.3 nM
- Drug metabolism [12]: Metabolite_Detected
- Ratio IC50 [13]: 1.9
- remaining at 1 h, 50 µM [14]: 65%
- IC50 [16]: 140 nM
- inhibition [19]: Active
- t1/2 [20]: 39 min
- inhibition (INH) [22]: Not Active
SMILES: O=C(NCc1cccc(Cn2cnc3ccccc32)c1)c1cc2ccccc2[nH]1
- Activity [3]: Non-Toxic
- viability at 48 h, 1 µM [11]: 99%
- inhibition [15]: Active
- Activity [17]: Non-Toxic
- Ratio IC50 [18]: > 1000
- Activity [21]: Non-Toxic
